The text below walks through data of ChEMBL document CHEMBL1137574, “Synthesis and structure-activity relationship for a novel class of potent and selective carbamate-based inhibitors of hormone selective lipase with acute in vivo antilipolytic effects” (J Med Chem, 2007).

In general, IC50 refers to the concentration needed to halve the response being measured. A word on the bioavailability: it is the share of a dose that reaches the circulation, judged against a reference dose that is usually intravenous. A higher bioavailability goes with much systemic uptake. For orientation: Cmax means the highest concentration seen after dosing.

Data set [1] addresses Cholinesterase (Homo sapiens, UniProt P06276). Kind of data set: Inhibition of butyrylcholine esterase.
Data set [2] is described as follows: Clearance in Sprague-Dawley rat at 1.2 mg/kg, iv and […] mg/kg, po. Format: ADME, organism-based. To be noted: in vivo.
Data set [3] concerns the target Acetylcholinesterase (Homo sapiens, UniProt P22303). Kind of data set: Inhibition of acetylcholine esterase. The method in brief:
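Acetylcholinesterase activity measured with acetylthiocholine substrate. Inhibitor at six concentrations in 5-fold steps from a maximum of 100 µM, duplicate measurements averaged. IC50 from variable-slope sigmoidal dose-response fit.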

Data set [4] deals with T1, Hormone-sensitive lipase (Homo sapiens, UniProt Q05469).
T1 sequence (Q05469 whole entry): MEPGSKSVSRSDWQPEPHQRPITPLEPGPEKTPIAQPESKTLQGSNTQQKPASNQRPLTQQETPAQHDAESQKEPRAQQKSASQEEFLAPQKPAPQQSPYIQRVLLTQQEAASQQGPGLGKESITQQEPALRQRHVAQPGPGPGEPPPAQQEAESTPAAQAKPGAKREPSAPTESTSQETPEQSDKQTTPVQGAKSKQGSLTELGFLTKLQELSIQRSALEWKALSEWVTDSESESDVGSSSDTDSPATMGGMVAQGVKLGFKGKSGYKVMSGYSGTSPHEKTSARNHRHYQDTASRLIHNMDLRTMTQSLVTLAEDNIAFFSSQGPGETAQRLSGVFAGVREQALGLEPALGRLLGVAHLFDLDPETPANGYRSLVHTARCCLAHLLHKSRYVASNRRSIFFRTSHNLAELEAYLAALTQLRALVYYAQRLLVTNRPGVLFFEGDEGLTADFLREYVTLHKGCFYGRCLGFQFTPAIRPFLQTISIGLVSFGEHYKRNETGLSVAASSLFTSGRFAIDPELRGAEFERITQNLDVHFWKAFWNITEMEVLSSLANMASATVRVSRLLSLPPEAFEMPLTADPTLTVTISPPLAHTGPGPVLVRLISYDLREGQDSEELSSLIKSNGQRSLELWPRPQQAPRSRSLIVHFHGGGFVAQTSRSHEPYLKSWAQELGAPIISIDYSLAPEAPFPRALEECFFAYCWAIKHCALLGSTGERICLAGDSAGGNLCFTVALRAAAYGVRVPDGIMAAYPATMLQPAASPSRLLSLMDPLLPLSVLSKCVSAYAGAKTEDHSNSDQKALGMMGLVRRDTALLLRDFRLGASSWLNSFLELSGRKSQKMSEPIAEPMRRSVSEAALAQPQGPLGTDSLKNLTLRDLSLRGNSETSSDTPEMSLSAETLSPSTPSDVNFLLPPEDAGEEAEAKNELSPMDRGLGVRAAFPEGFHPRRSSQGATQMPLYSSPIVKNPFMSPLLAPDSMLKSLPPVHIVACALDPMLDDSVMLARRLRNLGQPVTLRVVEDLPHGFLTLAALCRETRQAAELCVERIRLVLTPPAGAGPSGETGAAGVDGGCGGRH
Put plainly: Inhibition of recombinant human hormone-sensitive lipase.

Data set [5] is described as follows: Oral bioavailability in Sprague-Dawley rat at 2.4 mg/kg, po. Format: ADME, organism-based. The note with it: in vivo. Summed up:
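Male Sprague-Dawley rats, 12 weeks old, dosed by oral gavage and i.v. in 10% hydroxypropyl cyclodextrin in phosphate buffer pH 7.0, with one rat per time point. Plasma was diluted 1:1 in 10% methanol, centrifuged and quantified by turbulent-flow chromatography–tandem MS against plasma calibration curves (10-3000 ng/mL).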

Data set [6] can be described thus: Cmax in Sprague-Dawley rat at 1.2 mg/kg, iv and […] mg/kg, po. To be noted: in vivo, 2.4 mg/kg. In kind it is ADME, organism-based.
For data set [7], the system named is Rattus norvegicus. Put plainly: Antilipolytic activity in Sprague-Dawley rat at 10 mg/kg, po. In kind it is ADME, organism-based. On the set-up: dose 10 mg/kg, route oral. The note with it: in vivo. Summed up:
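Male Sprague-Dawley rats, 12 weeks old, fasted overnight; single 10 mg/kg p.o. dose (n = 4 per group; vehicle n = 8). Orbital plexus blood under isoflurane taken at baseline (0.5 h predose) and 1, 3 and 5 h postdose into EDTA tubes with 0.1% NaF. Plasma glycerol measured on an automated analyzer as the antilipolytic endpoint.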

Data set [8] concerns the target T2, Pancreatic triacylglycerol lipase (Homo sapiens) (UniProt P16233).
T2 sequence (whole entry): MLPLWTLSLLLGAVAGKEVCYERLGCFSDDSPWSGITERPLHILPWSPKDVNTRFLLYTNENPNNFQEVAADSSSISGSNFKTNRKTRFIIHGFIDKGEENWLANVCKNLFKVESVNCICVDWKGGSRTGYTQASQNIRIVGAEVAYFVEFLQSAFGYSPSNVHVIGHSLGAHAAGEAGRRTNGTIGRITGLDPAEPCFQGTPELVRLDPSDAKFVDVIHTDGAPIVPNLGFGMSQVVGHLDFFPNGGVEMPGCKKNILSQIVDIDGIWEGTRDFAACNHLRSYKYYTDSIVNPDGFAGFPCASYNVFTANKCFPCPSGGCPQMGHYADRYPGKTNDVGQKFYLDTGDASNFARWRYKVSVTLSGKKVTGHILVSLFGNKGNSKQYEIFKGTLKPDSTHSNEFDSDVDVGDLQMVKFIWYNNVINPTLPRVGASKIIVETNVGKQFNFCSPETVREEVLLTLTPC
Kind of data set: Inhibition of Pancreatic lipase. The method in brief:
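Lipase inhibition (pancreatic, bovine lipoprotein, human hepatic) used a fluorochrome (NBD)-labelled triacylglyceride substrate. Inhibitor at six concentrations, 5-fold dilutions from a maximum of 100 µM, each point the mean of two measurements. IC50 from sigmoidal variable-slope nonlinear regression.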

Data set [9] can be described thus: Drug level in Sprague-Dawley rat at 10 mg/kg, po after 1 hr. Format: ADME, organism-based. On the set-up: dose 10 mg/kg, route oral. The note with it: in vivo, read-out: Drug uptake. The method in brief: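 Overnight-fasted male Sprague-Dawley rats received 10 mg/kg p.o. (n = 4). Plasma from orbital blood was collected into EDTA/NaF tubes, stored at -80 °C, and drug measured by turbulent-flow chromatography–MS/MS against plasma calibration curves (10-3000 ng/mL).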

The nature of data set [10]: Cmax in Sprague-Dawley rat at 1.1 mg/kg, iv and 2 mg/kg, po. Format: ADME, organism-based. The note with it: in vivo. The method in brief:
(§1)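 Rat PK study, one rat per time point. Dosed i.v. and p.o. by gavage in 10% hydroxypropyl cyclodextrin in phosphate buffer pH 7.0; one compound was given in 20% Tween 80 plus 5% glucose in phosphate buffer pH 7.0. Plasma was diluted 1:1 with 10% methanol and centrifuged, then quantified by turbulent-flow chromatography–MS/MS against plasma calibration curves spanning 10-3000 ng/mL.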

The nature of data set [11]: Oral bioavailability in Sprague-Dawley rat at 2.2 mg/kg, po. In kind it is ADME, organism-based. To be noted: in vivo. Summed up: as §1
The nature of data set [12]: Clearance in Sprague-Dawley rat at 1.1 mg/kg, iv and 2.2 mg/kg, po. In kind it is ADME, organism-based. To be noted: in vivo. Summed up: as §1

The source made the active and inactive calls. No cut-off for these calls is given here.

Sequence of Cholinesterase (P06276 whole entry): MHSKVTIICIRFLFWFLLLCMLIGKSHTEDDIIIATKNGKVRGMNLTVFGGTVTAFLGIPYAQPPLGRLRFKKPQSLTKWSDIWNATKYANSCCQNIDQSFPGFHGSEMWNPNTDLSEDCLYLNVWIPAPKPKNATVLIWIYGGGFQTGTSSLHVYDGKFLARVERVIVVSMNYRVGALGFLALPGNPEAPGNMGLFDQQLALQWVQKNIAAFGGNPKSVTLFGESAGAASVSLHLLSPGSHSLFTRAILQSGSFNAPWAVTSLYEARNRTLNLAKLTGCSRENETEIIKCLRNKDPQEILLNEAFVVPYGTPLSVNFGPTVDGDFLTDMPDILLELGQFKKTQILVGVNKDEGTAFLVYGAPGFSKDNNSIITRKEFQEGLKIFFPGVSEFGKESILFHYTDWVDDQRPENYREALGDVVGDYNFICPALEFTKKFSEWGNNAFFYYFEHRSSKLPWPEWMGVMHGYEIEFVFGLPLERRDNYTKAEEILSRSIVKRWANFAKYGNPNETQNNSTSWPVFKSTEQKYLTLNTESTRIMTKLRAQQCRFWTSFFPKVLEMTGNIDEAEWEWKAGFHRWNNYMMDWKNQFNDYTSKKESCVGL
Sequence of Acetylcholinesterase (P22303 whole entry): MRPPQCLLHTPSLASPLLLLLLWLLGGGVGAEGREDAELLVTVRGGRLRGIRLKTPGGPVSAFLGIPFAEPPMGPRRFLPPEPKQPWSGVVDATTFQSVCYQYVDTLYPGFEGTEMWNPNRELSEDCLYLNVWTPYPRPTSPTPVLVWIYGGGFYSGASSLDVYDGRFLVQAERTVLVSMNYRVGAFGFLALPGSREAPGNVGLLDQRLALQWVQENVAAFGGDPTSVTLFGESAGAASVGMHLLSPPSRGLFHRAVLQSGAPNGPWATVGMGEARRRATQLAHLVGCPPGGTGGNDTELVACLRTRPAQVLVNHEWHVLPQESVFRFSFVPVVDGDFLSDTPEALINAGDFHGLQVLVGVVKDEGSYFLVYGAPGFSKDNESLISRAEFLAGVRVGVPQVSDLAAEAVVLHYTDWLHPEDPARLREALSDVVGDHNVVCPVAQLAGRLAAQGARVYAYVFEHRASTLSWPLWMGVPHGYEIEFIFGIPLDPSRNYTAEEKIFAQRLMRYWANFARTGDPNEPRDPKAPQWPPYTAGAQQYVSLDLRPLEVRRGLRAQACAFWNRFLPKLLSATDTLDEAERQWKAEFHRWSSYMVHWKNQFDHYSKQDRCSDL

`O=C(Oc1ccc(Oc2ccc(C(F)(F)F)cn2)cc1)N1CCC(O)CC1`: the half-inhibitory concentration (IC50) in data set [1] is over 50000 nM; in data set [3], over 50000 nM; in data set [4], 500 nM. Also, the clearance in [2] was 9 mL/min/kg. Further, in data set [5], the bioavailability worked out at 56%. For the same compound, in data set [6], the Cmax was 1220 ng/mL. In data set [7], the result was Active. For the same compound, in data set [8], the outcome was inactive. For the same compound, the concentration at 1 h in data set [9] came to 3200 ng/mL.

Turning to `O=C(Oc1ccc(Oc2ccc(C(F)(F)F)cn2)cc1)N1CCC(CO)CC1`, the IC50 is over 50000 nM in data set [1] and 110 nM in data set [4]. The compound further came in with a peak concentration (Cmax) in [10] of 60 ng/mL. Moreover, the bioavailability in [11] was 10%. The compound further came in with a clearance in data set [12] of 46 mL/min/kg. In addition, the result in data set [7] was Active. For the same compound, in data set [8], the result was inactive. Further, in data set [9], the concentration at 1 h was 379 ng/mL.
